Results reported in ChEMBL document CHEMBL1914423, “New imidazo[2,1-b]thiazole derivatives: synthesis, in vitro anticancer evaluation, and in silico studies” (Eur J Med Chem, 2011).

Tests used:
Type in all cases: functional
SK-OV-3 = test: Anticancer activity against human SKOV3 cells assessed as cell growth at 10^-5 M after 48 hrs by SRB assay; settings: SK-OV-3, 48 h, read-out: Activity
SN12C = test: Anticancer activity against human SN12C cells assessed as cell growth at 10^-5 M after 48 hrs by SRB assay; settings: read-out: Activity
NCI-H460 = test: Anticancer activity against human NCI-H460 cells assessed as cell growth at 10^-5 M after 48 hrs by SRB assay; settings: NCI-H460, 48 h, read-out: Activity
CCRF-CEM = test: Anticancer activity against human CCRF-CEM cells assessed as cell growth at 10^-5 M after 48 hrs by SRB assay; settings: read-out: Activity
In short: (§1)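 NCI-60 single-dose screen at one concentration. Cells grown in RPMI 1640 with 5% FBS and 2 mM L-glutamine, plated at 5000–40,000 cells/well, and pre-incubated 24 h at 37 °C in 5% CO2 before DMSO-dissolved drug was added. Cells fixed with TCA, SRB-stained, absorbance read at 515 nm. Percent growth calculated against time-zero and untreated control plates.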

U-251 = test: Anticancer activity against human U251 cells assessed as cell growth at 10^-5 M after 48 hrs by SRB assay; settings: U-251, 48 h, read-out: Activity
In short: (§2)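 NCI-60 single-dose screen: cells in RPMI 1640 with 5% FBS and 2 mM L-glutamine, plated at 5000–40,000 cells/well by doubling time, and preincubated 24 h at 37 °C. Compound given at one concentration from DMSO stock. Cells TCA-fixed and SRB-stained, absorbance at 515 nm. Percent growth relative to time-zero and untreated controls; inhibition % = 100 − growth %.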

KM12 = test: Anticancer activity against human KM12 cells assessed as cell growth at 10^-5 M after 48 hrs by SRB assay; settings: KM12, 48 h, read-out: Activity; in short: as §1
HOP-62 = test: Anticancer activity against human HOP62 cells assessed as cell growth at 10^-5 M after 48 hrs by SRB assay; settings: HOP-62, 48 h, read-out: Activity; in short: as §1
HCC 2998 = test: Anticancer activity against human HCC2998 cells assessed as cell growth at 10^-5 M after 48 hrs by SRB assay; settings: HCC 2998, 48 h, read-out: Activity; in short: as §1
A549 = test: Anticancer activity against human A549 cells assessed as cell growth at 10^-5 M after 48 hrs by SRB assay; settings: A549, 48 h, read-out: Activity; in short: as §1
NCI/ADR-RES = test: Anticancer activity against human NCI/ADR-RES cells assessed as cell growth at 10^-5 M after 48 hrs by SRB assay; settings: read-out: Activity
NCI-H23 = test: Anticancer activity against human NCI-H23 cells assessed as cell growth at 10^-5 M after 48 hrs by SRB assay; settings: NCI-H23, 48 h, read-out: Activity
OVCAR-8 = test: Anticancer activity against human OVCAR8 cells assessed as cell growth at 10^-5 M after 48 hrs by SRB assay; settings: OVCAR-8, 48 h, read-out: Activity
IGROV-1 = test: Anticancer activity against human IGROV1 cells assessed as cell growth at 10^-5 M after 48 hrs by SRB assay; settings: IGROV-1, 48 h, read-out: Activity; in short: as §1
SF-539 = test: Anticancer activity against human SF539 cells assessed as cell growth at 10^-5 M after 48 hrs by SRB assay; settings: SF-539, 48 h, read-out: Activity
K562 = test: Anticancer activity against human K562 cells assessed as cell growth at 10^-5 M after 48 hrs by SRB assay; settings: K562, 48 h, read-out: Activity; in short: as §1
RPMI-8226 = test: Anticancer activity against human RPMI8226 cells assessed as cell growth at 10^-5 M after 48 hrs by SRB assay; settings: RPMI-8226, 48 h, read-out: Activity
786-0 = test: Anticancer activity against human 786-0 cells assessed as cell growth at 10^-5 M after 48 hrs by SRB assay; settings: 786-0, 48 h, read-out: Activity; in short: as §1
SK-MEL-28 = test: Anticancer activity against human SK-MEL-28 cells assessed as cell growth at 10^-5 M after 48 hrs by SRB assay; settings: SK-MEL-28, 48 h, read-out: Activity
A498 = test: Anticancer activity against human A498 cells assessed as cell growth at 10^-5 M after 48 hrs by SRB assay; settings: A498, 48 h, read-out: Activity; in short: as §1
MDA-MB-435 = test: Anticancer activity against human MDA-MB-435 cells assessed as cell growth at 10^-5 M after 48 hrs by SRB assay; settings: MDA-MB-435, 48 h, read-out: Activity
HCT-15 = test: Anticancer activity against human HCT15 cells assessed as cell growth at 10^-5 M after 48 hrs by SRB assay; settings: HCT-15, 48 h, read-out: Activity; in short: as §1
UACC-257 = test: Anticancer activity against human UACC257 cells assessed as cell growth at 10^-5 M after 48 hrs by SRB assay; settings: UACC-257, 48 h, read-out: Activity; in short: as §2
COLO 205 = test: Anticancer activity against human COLO205 cells assessed as cell growth at 10^-5 M after 48 hrs by SRB assay; settings: COLO 205, 48 h, read-out: Activity; in short: as §1
RXF 393 = test: Anticancer activity against human RXF393 cells assessed as cell growth at 10^-5 M after 48 hrs by SRB assay; settings: RXF 393, 48 h, read-out: Activity
OVCAR-3 = test: Anticancer activity against human OVCAR3 cells assessed as cell growth at 10^-5 M after 48 hrs by SRB assay; settings: OVCAR-3, 48 h, read-out: Activity
DU-145 = test: Anticancer activity against human DU145 cells assessed as cell growth at 10^-5 M after 48 hrs by SRB assay; settings: DU-145, 48 h, read-out: Activity; in short: as §1
SNB-75 = test: Anticancer activity against human SNB75 cells assessed as cell growth at 10^-5 M after 48 hrs by SRB assay; settings: SNB-75, 48 h, read-out: Activity; in short: as §2
Malme-3M = test: Anticancer activity against human MALME-3M cells assessed as cell growth at 10^-5 M after 48 hrs by SRB assay; settings: read-out: Activity; in short: as §1
NCI-H522 = test: Anticancer activity against human NCI-H522 cells assessed as cell growth at 10^-5 M after 48 hrs by SRB assay; settings: NCI-H522, 48 h, read-out: Activity

Row | SMILES | growth at 10 µM (SK-OV-3) | growth at 10 µM (SN12C) | growth at 10 µM (NCI-H460) | growth at 10 µM (CCRF-CEM) | growth at 10 µM (U-251) | growth at 10 µM (KM12) | growth at 10 µM (HOP-62) | growth at 10 µM (HCC 2998) | growth at 10 µM (A549) | growth at 10 µM (NCI/ADR-RES) | growth at 10 µM (NCI-H23) | growth at 10 µM (IGROV-1) | growth at 10 µM (SF-539) | growth at 10 µM (K562) | growth at 10 µM (RPMI-8226) | growth at 10 µM (786-0) | growth at 10 µM (SK-MEL-28) | growth at 10 µM (A498) | growth at 10 µM (MDA-MB-435) | growth at 10 µM (HCT-15) | other results
1 | COc1cccc(-c2nc3sccn3c2-c2ccnc(NCCNC(=O)Nc3ccccc3)n2)c1 | 99% | 65.6% | 115% | 44.4% | 108% | 92% | 129% | 113% | 101% | 96.1% | 111% | 97.9% | 43.8% | 99.4% | 55.5% | 96.8% | 108% | 103% | 96.6% | 87.8% | growth at 10 µM (OVCAR-8): 74.7%; growth at 10 µM (UACC-257): 119%; growth at 10 µM (COLO 205): 100%; growth at 10 µM (RXF 393): 107%; growth at 10 µM (OVCAR-3): 109%; growth at 10 µM (DU-145): 102%; growth at 10 µM (SNB-75): 90.8%; growth at 10 µM (Malme-3M): 112%; growth at 10 µM (NCI-H522): 82.7%
2 | O=C(NCCNc1nccc(-c2c(-c3cccc(O)c3)nc3sccn23)n1)Nc1ccccc1 | 92.3% | 64.3% | 102% | 46% | 108% | 68.8% | 150% | 94.7% | 90.7% | 101% | 114% | 99.9% | 62.4% | 70.6% | 58.3% | 100% | 57.4% | 99.7% | 31.1% | 92.7% | growth at 10 µM (OVCAR-8): 68.1%; growth at 10 µM (UACC-257): 46.2%; growth at 10 µM (COLO 205): 69.3%; growth at 10 µM (RXF 393): 86.3%; growth at 10 µM (OVCAR-3): 112%; growth at 10 µM (DU-145): 110%; growth at 10 µM (SNB-75): 71.6%; growth at 10 µM (Malme-3M): 36.1%; growth at 10 µM (NCI-H522): 57%
3 | O=C(NCCNc1nccc(-c2c(-c3cccc(O)c3)nc3sccn23)n1)Nc1cc(C(F)(F)F)cc(C(F)(F)F)c1 | 89.3% | 82.8% | 51.8% | 39.1% | 77% | 43.1% | 118% | 65.5% | 57.7% | 87.8% | 90.9% | 65.2% | 96.5% | 72.7% | 45.7% | 82% | 68.8% | 86% | 9.9% | 79.2% | growth at 10 µM (OVCAR-8): 52.8%; growth at 10 µM (UACC-257): 57%; growth at 10 µM (COLO 205): 45.1%; growth at 10 µM (RXF 393): 41.4%; growth at 10 µM (OVCAR-3): 82.2%; growth at 10 µM (DU-145): 97.1%; growth at 10 µM (SNB-75): 66.1%; growth at 10 µM (Malme-3M): 60.5%; growth at 10 µM (NCI-H522): 69.5%
4 | COc1cccc(-c2nc3sccn3c2-c2ccnc(NCCNC(=O)c3ccccc3)n2)c1 | 88.5% | 84.3% | 84.9% | 52.5% | 102% | 87.8% | 111% | 114% | 75.3% | 70.5% | 87.3% | 69.2% | 97.7% | 67.5% | 41.6% | 78.4% | 64.2% | 66.3% | 55.2% | 81.9% | growth at 10 µM (OVCAR-8): 62.5%; growth at 10 µM (UACC-257): 69.7%; growth at 10 µM (COLO 205): 51.8%; growth at 10 µM (RXF 393): 86.3%; growth at 10 µM (OVCAR-3): 89.2%; growth at 10 µM (DU-145): 100%; growth at 10 µM (SNB-75): 92.6%; growth at 10 µM (Malme-3M): 26.7%; growth at 10 µM (NCI-H522): 61.8%
5 | COc1cccc(-c2nc3sccn3c2-c2ccnc(NCCNC(=O)c3ccccc3O)n2)c1 | 90% | 86% | 92.1% | 34.7% | 103% | 77.2% | 114% | 113% | 82.5% | 54.6% | 93.4% | 60.9% | 98% | 59.4% | 26% | 91% | 77.1% | 89.7% | 54.3% | 66.1% | growth at 10 µM (OVCAR-8): 55.2%; growth at 10 µM (UACC-257): 78.7%; growth at 10 µM (COLO 205): 107%; growth at 10 µM (RXF 393): 78.9%; growth at 10 µM (OVCAR-3): 75%; growth at 10 µM (DU-145): 94.5%; growth at 10 µM (SNB-75): 103%; growth at 10 µM (Malme-3M): 57.5%; growth at 10 µM (NCI-H522): 61.7%
6 | COc1cccc(-c2nc3sccn3c2-c2ccnc(NCCNC(=O)c3cc(N4CCOCC4)cc(C(F)(F)F)c3)n2)c1 | 99.4% | 89.3% | 95.6% | 49.4% | 100% | 83.2% | 112% | 98.7% | 82.2% | 76.5% | 110% | 67.5% | 101% | 90.1% | 39.1% | 74.4% | 88.2% | 86% | 62.8% | 88.5% | growth at 10 µM (UACC-257): 89.5%; growth at 10 µM (COLO 205): 73.3%; growth at 10 µM (RXF 393): 72.6%; growth at 10 µM (OVCAR-3): 96.3%; growth at 10 µM (DU-145): 94.6%; growth at 10 µM (SNB-75): 72.2%; growth at 10 µM (Malme-3M): 80.8%; growth at 10 µM (NCI-H522): 69.5%
7 | O=C(NCCNc1nccc(-c2c(-c3cccc(O)c3)nc3sccn23)n1)c1cccc(C(F)(F)F)c1 | 84.2% | 83.2% | 85.7% | 37.5% | 84.8% | 81% | 114% | 117% | 71.3% | 98.3% | 81% | 62.1% | 100% | 56.2% | 44.2% | 89.3% | 38.5% | 84.5% | 21.7% | 87.8% | growth at 10 µM (UACC-257): 14.3%; growth at 10 µM (COLO 205): 71.1%; growth at 10 µM (RXF 393): 79.9%; growth at 10 µM (OVCAR-3): 89.8%; growth at 10 µM (DU-145): 91.4%; growth at 10 µM (SNB-75): 73.8%; growth at 10 µM (Malme-3M): 0.75%; growth at 10 µM (NCI-H522): 48.5%
